Columns and labels:
[1] = target: T1, Lethal factor (Bacillus anthracis) (UniProt P15917); conditions: at 1 mM
T1 sequence (whole entry): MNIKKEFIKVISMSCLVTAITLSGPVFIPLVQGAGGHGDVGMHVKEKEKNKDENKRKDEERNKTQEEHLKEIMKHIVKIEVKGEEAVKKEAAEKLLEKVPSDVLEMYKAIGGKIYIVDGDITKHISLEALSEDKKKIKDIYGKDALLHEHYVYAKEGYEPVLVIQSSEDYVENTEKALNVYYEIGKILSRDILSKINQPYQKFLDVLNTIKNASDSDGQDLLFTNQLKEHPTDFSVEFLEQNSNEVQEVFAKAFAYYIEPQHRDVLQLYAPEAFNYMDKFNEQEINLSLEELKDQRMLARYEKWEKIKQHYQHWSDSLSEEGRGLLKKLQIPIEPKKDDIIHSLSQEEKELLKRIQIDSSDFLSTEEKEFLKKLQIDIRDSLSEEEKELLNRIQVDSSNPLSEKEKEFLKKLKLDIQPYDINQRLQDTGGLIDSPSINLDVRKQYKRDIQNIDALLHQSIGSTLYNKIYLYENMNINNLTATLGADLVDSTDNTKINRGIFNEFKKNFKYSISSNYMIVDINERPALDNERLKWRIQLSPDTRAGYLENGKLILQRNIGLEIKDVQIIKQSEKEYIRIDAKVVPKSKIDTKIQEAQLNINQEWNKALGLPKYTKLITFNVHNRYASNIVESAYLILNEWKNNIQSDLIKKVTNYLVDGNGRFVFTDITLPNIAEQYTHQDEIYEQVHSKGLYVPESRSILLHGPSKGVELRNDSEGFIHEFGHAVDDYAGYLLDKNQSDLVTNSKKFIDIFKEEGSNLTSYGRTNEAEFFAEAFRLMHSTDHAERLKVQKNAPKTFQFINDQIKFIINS

[2] = target: T2, 72 kDa type IV collagenase (Homo sapiens, UniProt P08253); conditions: at 1 mM
Target sequence in this assay (P08253 110-660 limits assumed): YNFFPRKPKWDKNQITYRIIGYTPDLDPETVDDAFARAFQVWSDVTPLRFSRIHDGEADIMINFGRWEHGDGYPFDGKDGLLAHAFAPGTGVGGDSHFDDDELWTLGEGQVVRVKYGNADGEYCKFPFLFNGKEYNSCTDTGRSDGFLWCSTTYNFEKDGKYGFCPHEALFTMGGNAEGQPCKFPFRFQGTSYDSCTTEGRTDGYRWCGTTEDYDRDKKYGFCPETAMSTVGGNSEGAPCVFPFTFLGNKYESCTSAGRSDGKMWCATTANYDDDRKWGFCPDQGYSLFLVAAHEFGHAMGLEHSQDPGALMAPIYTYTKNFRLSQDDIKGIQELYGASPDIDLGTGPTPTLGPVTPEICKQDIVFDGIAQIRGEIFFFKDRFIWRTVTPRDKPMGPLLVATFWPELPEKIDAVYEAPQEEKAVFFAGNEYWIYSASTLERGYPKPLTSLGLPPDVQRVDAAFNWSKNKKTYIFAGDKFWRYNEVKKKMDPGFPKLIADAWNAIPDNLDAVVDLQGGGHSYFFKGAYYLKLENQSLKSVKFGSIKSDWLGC

[3] = target: T2, 72 kDa type IV collagenase; experiment: Inhibition of human recombinant MMP2 after 30 mins
Procedure, shortened: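 Enzyme (1.16 U) preincubated 30 min at 37 °C with fragment in 50 mM HEPES, 10 mM CaCl2, 0.05% Brij-35, pH 7.5. Fluorogenic Mca peptide substrate (4 μM final) then added. Rate of fluorescence increase compared with no-inhibitor control (100%). Single-point 25 μM final for the 8-hydroxyquinoline sublibrary. IC50 fitted to dose-response curves from serial dilutions of DMSO stocks.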
Target sequence in this assay (P08253 whole entry): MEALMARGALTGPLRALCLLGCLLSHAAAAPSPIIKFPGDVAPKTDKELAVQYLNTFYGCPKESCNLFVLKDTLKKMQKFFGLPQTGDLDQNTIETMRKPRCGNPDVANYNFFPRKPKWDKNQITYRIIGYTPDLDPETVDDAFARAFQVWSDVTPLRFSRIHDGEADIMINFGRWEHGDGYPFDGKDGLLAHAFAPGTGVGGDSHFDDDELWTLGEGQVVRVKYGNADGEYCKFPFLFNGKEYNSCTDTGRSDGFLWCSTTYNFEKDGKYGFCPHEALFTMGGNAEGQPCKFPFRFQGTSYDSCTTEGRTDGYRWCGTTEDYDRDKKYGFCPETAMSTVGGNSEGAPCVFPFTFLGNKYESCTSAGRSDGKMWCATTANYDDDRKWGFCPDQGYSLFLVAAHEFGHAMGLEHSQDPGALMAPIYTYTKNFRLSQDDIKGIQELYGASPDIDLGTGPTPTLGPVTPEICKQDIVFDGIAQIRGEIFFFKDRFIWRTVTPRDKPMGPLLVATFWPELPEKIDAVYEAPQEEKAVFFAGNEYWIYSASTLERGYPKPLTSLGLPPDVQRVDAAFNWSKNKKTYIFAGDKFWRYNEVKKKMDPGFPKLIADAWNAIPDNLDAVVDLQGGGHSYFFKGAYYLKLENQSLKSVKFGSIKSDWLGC

Row | SMILES | inhibition [1] | inhibition [2] | IC50 [3]
1 | O=c1cc(CCl)occ1O | 30% | 65% | 
2 | Cc1cc(O)nc(C)n1 | 18% | 2% | 
3 | CCCCc1ccc(C(=O)O)nc1 | 29% | 43% | 
4 | O=c1ccocc1O | 29% | 48% | 
5 | Oc1ncccn1 | 28% | 24% | 
6 | O=C(O)c1ccc(F)cc1O | 17% | -8% | 
7 | Cc1cccc(C(=O)O)c1O | 8% | 1% | 
8 | Cc1ccc(O)c(C(=O)O)c1 | 56% | 65% | 
9 | [O-][n+]1cccc2cccc(O)c21 | 59% | 62% | 
10 | Cc1occ(O)c(=O)c1C(=O)O | 45% | 56% | 
11 | O=C(O)c1ccc(C(=O)O)nc1 | 18% | -5% | 
12 | Cc1nc(O)nc(O)c1C | 28% | 5% | 
13 | O=c1occcc1O | 21% | 66% | 
14 | Cc1cc(=O)c(O)c(CCl)o1 | 21% | 44% | 
15 | C1CNCCNCCN1 | 59% | 100% | 
16 | O=C(O)c1cccc(C(=O)O)n1 | 83% | -6% | 
17 | Cc1cc(=O)c(O)co1 | 22% | 37% | 
18 | O=C(O)c1ccccc1O | 6% | 12% | 

Row | SMILES | inhibition [1] | inhibition [2] | IC50 [3]
19 | c1ccc(CNCc2ccccn2)nc1 | 41% | 100% | 
20 | O=C(O)c1cccc(O)c1O | 9% | -1% | 
21 | Cc1cc(O)nc(O)n1 | 8% | -7% | 
22 | O=C(O)c1cccc(Br)n1 | 75% | -4% | 
23 | Cc1ccc(S(N)(=O)=O)cc1 | 6% | -2% | 
24 | O=c1cccccc1O [TROPOLONE] | 55% | 89% | 146 µM
25 | O=C(O)c1cccc[n+]1[O-] | 40% | 1% | 
26 | O=C(O)c1ncccc1O | 43% | 58% | 
27 | CC(=O)C(C)C(C)=O | -7% | -3% | 
28 | CC(=O)C1CCCC1=O (stereo not drawn) | 6% | 20% | 
29 | Cn1cccc(O)c1=O | 1% | 4% | 
30 | O=C(O)c1nccc2ccccc12 | 31% | 42% | 
31 | O=C(O)c1cc(F)ccc1O | 16% | -2% | 
32 | CCn1ccc(=O)c(O)c1C | 10% | 16% | 
33 | Nc1ccc(C(=O)O)c(O)c1 | 30% | -1% | 
34 | O=C(O)c1ccccn1 | 49% | 25% | 
35 | Nc1cc(=O)nc(N)[nH]1 | 34% | 6% | 
36 | Nc1[nH]cnc2ncnc1-2 | 16% | -1% | 
